{
  "source": "paper PMC11673187",
  "about": "(JACS Au, 2024)",
  "key": {"[1]": {"details": "metal-free, absence of proximity enforcing conditions; cited from earlier work"}, "PTHR1 [2]": {"biological_target": "T1, PTHR1 (Homo sapiens, UniProt Q03431)", "T1 sequence (Q03431 27-593)": "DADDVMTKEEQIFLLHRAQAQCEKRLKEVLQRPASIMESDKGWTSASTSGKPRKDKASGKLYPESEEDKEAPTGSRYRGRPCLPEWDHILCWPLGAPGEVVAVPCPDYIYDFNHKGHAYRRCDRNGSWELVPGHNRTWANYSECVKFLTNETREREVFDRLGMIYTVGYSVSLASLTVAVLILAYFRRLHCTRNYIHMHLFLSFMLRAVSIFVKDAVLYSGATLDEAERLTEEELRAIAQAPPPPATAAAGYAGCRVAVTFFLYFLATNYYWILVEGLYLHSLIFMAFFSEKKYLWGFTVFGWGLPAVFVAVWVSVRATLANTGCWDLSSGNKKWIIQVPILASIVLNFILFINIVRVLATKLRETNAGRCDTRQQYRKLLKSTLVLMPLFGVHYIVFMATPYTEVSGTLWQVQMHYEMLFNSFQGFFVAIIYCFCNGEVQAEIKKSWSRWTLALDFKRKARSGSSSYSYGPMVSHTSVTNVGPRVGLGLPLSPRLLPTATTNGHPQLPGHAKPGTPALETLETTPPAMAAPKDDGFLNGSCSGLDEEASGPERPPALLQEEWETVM", "details": "fragments of PTH1–34; cited from earlier work"}, "[3]": {"tested_on": "Nbs bearing click handles (Nb6EPEG4DBCO and NbALFAbiotinN3)", "test": "Assessment of click chemistry", "details": "Gly vs Ahx linker; azide vs alkyne pairing; S4A-C", "method_in_brief": "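Click cross-linking run at room temperature in TBS with 10 µM of each nanobody bearing a click handle (DBCO or azide), with or without equimolar dimeric template peptide. Quenched with 500 µM GGG-Lys(azide) peptide, then denatured in Laemmli buffer with 100 mM DTT at 95 °C. Products resolved on 15% polyacrylamide gels and stained. High-MW cross-linked band quantified by densitometry, normalized to a control quenched at T = 0.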"}, "PTHR1 [4]": {"biological_target": "T1, PTHR1", "test": "PTHR1-mediated signaling via Gαs/cAMP", "format": "cell-based", "details": "DPahx 300 nM with various concentrations of Nb-PTH conjugates; Figure 3D, S8", "method_in_brief": "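HEK293 cells stably expressing PTHR1 and a cAMP luminescence reporter, grown in DMEM with 10% FBS and Pen-Strep, mycoplasma-free. Varying concentrations of the complementary azide and DBCO nanobody–PTH fragment conjugates added with or without 300 nM dimeric peptide. Luminescence normalized to the maximum for the conjugate pair alone; technical replicates in a representative experiment.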"}},
  "data": [
    {"substance": "dibenzylcyclooctyne [DBCO]", "values": [
      {"measurement": "DBCO-azide cycloaddition rate", "setting": "[1]", "value": "~1", "unit": "M^–1S^1–"}
    ]},
    {"substance": "PTH12–34: fragment of PTHR1 agonist peptide PTH1–34 (GKHLNSMERVEWLRKKLQDVHNF; Parathyroid hormone; UniProt P01270 43-65, looked up, fragment)", "values": [
      {"measurement": "activity of PTHR1 agonist fragments", "setting": "PTHR1 [2]", "value": "weakly active or inactive"}
    ]},
    {"substance": "CQADQEAKELARQISGSRLEEELRRRLTE [DPgly]", "values": [
      {"measurement": "cross-linking kinetics", "setting": "[3]", "value": "no major differences observed"}
    ]},
    {"substance": "CQADQEAKELARQISZSRLEEELRRRLTE [DPahx]", "values": [
      {"measurement": "cross-linking kinetics", "setting": "[3]", "value": "no major differences observed"},
      {"measurement": "DP-potentiated activation of PTHR1", "setting": "PTHR1 [4]", "value": "DP-potentiated activation of PTHR1"}
    ]}
  ]
}
